# Experimental data as given in ChEMBL document CHEMBL1155841, “Methyl (11aS)-1,2,3,5,11,11a-hexahydro-3,3-dimethyl-1-oxo-6H-imidazo-[3',4':1,2]pyridin[3,4-b]indol-2-substituted acetates: synthesis and three-dimensional quantitative structure-activity relationship investigation as a class of novel vasodilators” (2008).
# Species: Rattus norvegicus
# Test: Vasorelaxation activity against noradrenaline-induced hypertonic contraction in Wistar rat aorta strips at 5 mM
# Type: functional
# Parameters: scale not given: the % may be the effect or the level left
# How it was run: (§1)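 Aortic strips first contracted with 59 µM noradrenaline, then washed out and stabilized for 30 min. After fresh solution, 59 µM NE was re-added, and peak contraction was taken as 100%. Test agent, dissolved in ethanol, was then added, with ethanol alone as vehicle control. Percent relaxation of the NE contraction was recorded as activity, given as mean ± SD, n = 6.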
row,Structure (SMILES),Activity
1,COC(=O)C[C@H](NC(=O)[C@@H]1Cc2c([nH]c3ccccc23)CN1C(=O)OC(C)(C)C)C(=O)OC,0%
2,COC(=O)[C@H](Cc1c[nH]c2ccccc12)NC(=O)[C@@H]1Cc2c([nH]c3ccccc23)CN1C(=O)OC(C)(C)C,15.2%
3,COC(=O)[C@H](CC(N)=O)NC(=O)[C@@H]1Cc2c([nH]c3ccccc23)CN1C(=O)OC(C)(C)C,0%
4,COC(=O)[C@H](CCSC)NC(=O)[C@@H]1Cc2c([nH]c3ccccc23)CN1C(=O)OC(C)(C)C,6%
5,COC(=O)CNC(=O)[C@@H]1Cc2c([nH]c3ccccc23)CN1C(=O)OC(C)(C)C,13.5%
6,COC(=O)[C@H](CCC(N)=O)NC(=O)[C@@H]1Cc2c([nH]c3ccccc23)CN1C(=O)OC(C)(C)C,0%
7,CCC(C)[C@H](NC(=O)[C@@H]1Cc2c([nH]c3ccccc23)CN1C(=O)OC(C)(C)C)C(=O)OC (some centres undefined),10.9%
8,COC(=O)CC[C@H](NC(=O)[C@@H]1Cc2c([nH]c3ccccc23)CN1C(=O)OC(C)(C)C)C(=O)OC,0%
9,COC(=O)[C@H](Cc1c[nH]cn1)NC(=O)[C@@H]1Cc2c([nH]c3ccccc23)CN1C(=O)OC(C)(C)C,0%
10,COC(=O)[C@H](CCCNC(=N)N)NC(=O)[C@@H]1Cc2c([nH]c3ccccc23)CN1C(=O)OC(C)(C)C,11.3%
11,COC(=O)[C@H](Cc1ccccc1)NC(=O)[C@@H]1Cc2c([nH]c3ccccc23)CN1C(=O)OC(C)(C)C,0%
12,CN1CC(=O)N2[C@H](c3ccc4c(c3)OCO4)c3[nH]c4ccccc4c3C[C@@H]2C1=O [TADALAFIL],89.9%
13,COC(=O)[C@@H](NC(=O)[C@@H]1Cc2c([nH]c3ccccc23)CN1C(=O)OC(C)(C)C)C(C)O (some centres undefined),0%
14,COC(=O)[C@@H](NC(=O)[C@@H]1Cc2c([nH]c3ccccc23)CN1C(=O)OC(C)(C)C)C(C)C,8.9%
15,COC(=O)[C@H](CC(C)C)NC(=O)[C@@H]1Cc2c([nH]c3ccccc23)CN1C(=O)OC(C)(C)C,7.8%
16,COC(=O)[C@H](CO)NC(=O)[C@@H]1Cc2c([nH]c3ccccc23)CN1C(=O)OC(C)(C)C,6.1%
17,COC(=O)[C@H](C)NC(=O)[C@@H]1Cc2c([nH]c3ccccc23)CN1C(=O)OC(C)(C)C,18.8%
18,COC(=O)[C@H](Cc1ccc(O)cc1)NC(=O)[C@@H]1Cc2c([nH]c3ccccc23)CN1C(=O)OC(C)(C)C,7.4%

# Species: Rattus norvegicus
# Test: Vasorelaxation activity against noradrenaline-induced hypertonic contraction in Wistar rat aorta strips
# Type: functional
# How it was run: as §1
row,Structure (SMILES),Activity
1,COC(=O)[C@H](C)N1C(=O)[C@@H]2Cc3c([nH]c4ccccc34)CN2C1(C)C,Dose-dependent effect
2,COC(=O)[C@H](Cc1c[nH]c2ccccc12)N1C(=O)[C@@H]2Cc3c([nH]c4ccccc34)CN2C1(C)C,Dose-dependent effect
3,CCC(C)[C@@H](C(=O)OC)N1C(=O)[C@@H]2Cc3c([nH]c4ccccc34)CN2C1(C)C (some centres undefined),Dose-dependent effect

# Species: Rattus norvegicus
# Test: Vasorelaxation activity against noradrenaline-induced hypertonic contraction in Wistar rat aorta strips at 50 uM
# Type: functional
# Parameters: scale not given: the % may be the effect or the level left
# How it was run: as §1
row,Structure (SMILES),Activity
1,COC(=O)[C@H](C(C)C)N1C(=O)[C@@H]2Cc3c([nH]c4ccccc34)CN2C1(C)C,24.2%
2,COC(=O)[C@H](C)N1C(=O)[C@@H]2Cc3c([nH]c4ccccc34)CN2C1(C)C,91.8%
3,COC(=O)[C@H](CCCNC(=N)N)N1C(=O)[C@@H]2Cc3c([nH]c4ccccc34)CN2C1(C)C,36.7%
4,CC(=O)OCC[N+](C)(C)C [ACETYLCHOLINE],42.3%
5,COC(=O)[C@H](CCSC)N1C(=O)[C@@H]2Cc3c([nH]c4ccccc34)CN2C1(C)C,15.1%
6,COC(=O)C[C@@H](C(=O)OC)N1C(=O)[C@@H]2Cc3c([nH]c4ccccc34)CN2C1(C)C,6.3%
7,COC(=O)[C@H](CCC(N)=O)N1C(=O)[C@@H]2Cc3c([nH]c4ccccc34)CN2C1(C)C,0%
8,COC(=O)[C@H](CO)N1C(=O)[C@@H]2Cc3c([nH]c4ccccc34)CN2C1(C)C,16.9%
9,COC(=O)[C@H](C(C)O)N1C(=O)[C@@H]2Cc3c([nH]c4ccccc34)CN2C1(C)C (some centres undefined),0%
10,COC(=O)[C@H](CC(N)=O)N1C(=O)[C@@H]2Cc3c([nH]c4ccccc34)CN2C1(C)C,0%
11,COC(=O)[C@H](Cc1c[nH]c2ccccc12)N1C(=O)[C@@H]2Cc3c([nH]c4ccccc34)CN2C1(C)C,63.5%
12,COC(=O)[C@H](CC(C)C)N1C(=O)[C@@H]2Cc3c([nH]c4ccccc34)CN2C1(C)C,15.7%
13,COC(=O)[C@H](Cc1ccc(O)cc1)N1C(=O)[C@@H]2Cc3c([nH]c4ccccc34)CN2C1(C)C,16.3%
14,CCC(C)[C@@H](C(=O)OC)N1C(=O)[C@@H]2Cc3c([nH]c4ccccc34)CN2C1(C)C (some centres undefined),34%
15,COC(=O)[C@H](Cc1ccccc1)N1C(=O)[C@@H]2Cc3c([nH]c4ccccc34)CN2C1(C)C,0%
16,COC(=O)[C@H](Cc1c[nH]cn1)N1C(=O)[C@@H]2Cc3c([nH]c4ccccc34)CN2C1(C)C,0%
17,COC(=O)CC[C@@H](C(=O)OC)N1C(=O)[C@@H]2Cc3c([nH]c4ccccc34)CN2C1(C)C,9.9%
18,COC(=O)CN1C(=O)[C@@H]2Cc3c([nH]c4ccccc34)CN2C1(C)C,45.5%
